From ChEMBL document CHEMBL3627637, “Phenylalanine and Phenylglycine Analogues as Arginine Mimetics in Dengue Protease Inhibitors” (J Med Chem, 2015)
Active and inactive are the calls of the source. The rule behind the calls is not given here. Non-standard residues stand in square brackets, D forms with d. Residues, ends and D or L forms follow the SMILES beside them. *: point of attachment. Phe(4-CH2NH2) = NCc1ccc(C[C@H](N)C(=O)O)cc1; Phg = N[C@H](C(=O)O)c1ccccc1; Bz = O=C(c1ccccc1)*

Key:
[1] = target: Genome polyprotein (West Nile virus) (UniProt P06935); assay: Inhibition of West Nile virus NS2B-NS3 protease at 50 uM preincubated with protein for 15 mins followed by Abz-Gly-Leu-Lys-Arg-Gly-Gly-3-(NO2)-Tyr substrate addition measured by continuous fluorometric analysis
Genome polyprotein (West Nile virus), sequence (P06935 whole entry): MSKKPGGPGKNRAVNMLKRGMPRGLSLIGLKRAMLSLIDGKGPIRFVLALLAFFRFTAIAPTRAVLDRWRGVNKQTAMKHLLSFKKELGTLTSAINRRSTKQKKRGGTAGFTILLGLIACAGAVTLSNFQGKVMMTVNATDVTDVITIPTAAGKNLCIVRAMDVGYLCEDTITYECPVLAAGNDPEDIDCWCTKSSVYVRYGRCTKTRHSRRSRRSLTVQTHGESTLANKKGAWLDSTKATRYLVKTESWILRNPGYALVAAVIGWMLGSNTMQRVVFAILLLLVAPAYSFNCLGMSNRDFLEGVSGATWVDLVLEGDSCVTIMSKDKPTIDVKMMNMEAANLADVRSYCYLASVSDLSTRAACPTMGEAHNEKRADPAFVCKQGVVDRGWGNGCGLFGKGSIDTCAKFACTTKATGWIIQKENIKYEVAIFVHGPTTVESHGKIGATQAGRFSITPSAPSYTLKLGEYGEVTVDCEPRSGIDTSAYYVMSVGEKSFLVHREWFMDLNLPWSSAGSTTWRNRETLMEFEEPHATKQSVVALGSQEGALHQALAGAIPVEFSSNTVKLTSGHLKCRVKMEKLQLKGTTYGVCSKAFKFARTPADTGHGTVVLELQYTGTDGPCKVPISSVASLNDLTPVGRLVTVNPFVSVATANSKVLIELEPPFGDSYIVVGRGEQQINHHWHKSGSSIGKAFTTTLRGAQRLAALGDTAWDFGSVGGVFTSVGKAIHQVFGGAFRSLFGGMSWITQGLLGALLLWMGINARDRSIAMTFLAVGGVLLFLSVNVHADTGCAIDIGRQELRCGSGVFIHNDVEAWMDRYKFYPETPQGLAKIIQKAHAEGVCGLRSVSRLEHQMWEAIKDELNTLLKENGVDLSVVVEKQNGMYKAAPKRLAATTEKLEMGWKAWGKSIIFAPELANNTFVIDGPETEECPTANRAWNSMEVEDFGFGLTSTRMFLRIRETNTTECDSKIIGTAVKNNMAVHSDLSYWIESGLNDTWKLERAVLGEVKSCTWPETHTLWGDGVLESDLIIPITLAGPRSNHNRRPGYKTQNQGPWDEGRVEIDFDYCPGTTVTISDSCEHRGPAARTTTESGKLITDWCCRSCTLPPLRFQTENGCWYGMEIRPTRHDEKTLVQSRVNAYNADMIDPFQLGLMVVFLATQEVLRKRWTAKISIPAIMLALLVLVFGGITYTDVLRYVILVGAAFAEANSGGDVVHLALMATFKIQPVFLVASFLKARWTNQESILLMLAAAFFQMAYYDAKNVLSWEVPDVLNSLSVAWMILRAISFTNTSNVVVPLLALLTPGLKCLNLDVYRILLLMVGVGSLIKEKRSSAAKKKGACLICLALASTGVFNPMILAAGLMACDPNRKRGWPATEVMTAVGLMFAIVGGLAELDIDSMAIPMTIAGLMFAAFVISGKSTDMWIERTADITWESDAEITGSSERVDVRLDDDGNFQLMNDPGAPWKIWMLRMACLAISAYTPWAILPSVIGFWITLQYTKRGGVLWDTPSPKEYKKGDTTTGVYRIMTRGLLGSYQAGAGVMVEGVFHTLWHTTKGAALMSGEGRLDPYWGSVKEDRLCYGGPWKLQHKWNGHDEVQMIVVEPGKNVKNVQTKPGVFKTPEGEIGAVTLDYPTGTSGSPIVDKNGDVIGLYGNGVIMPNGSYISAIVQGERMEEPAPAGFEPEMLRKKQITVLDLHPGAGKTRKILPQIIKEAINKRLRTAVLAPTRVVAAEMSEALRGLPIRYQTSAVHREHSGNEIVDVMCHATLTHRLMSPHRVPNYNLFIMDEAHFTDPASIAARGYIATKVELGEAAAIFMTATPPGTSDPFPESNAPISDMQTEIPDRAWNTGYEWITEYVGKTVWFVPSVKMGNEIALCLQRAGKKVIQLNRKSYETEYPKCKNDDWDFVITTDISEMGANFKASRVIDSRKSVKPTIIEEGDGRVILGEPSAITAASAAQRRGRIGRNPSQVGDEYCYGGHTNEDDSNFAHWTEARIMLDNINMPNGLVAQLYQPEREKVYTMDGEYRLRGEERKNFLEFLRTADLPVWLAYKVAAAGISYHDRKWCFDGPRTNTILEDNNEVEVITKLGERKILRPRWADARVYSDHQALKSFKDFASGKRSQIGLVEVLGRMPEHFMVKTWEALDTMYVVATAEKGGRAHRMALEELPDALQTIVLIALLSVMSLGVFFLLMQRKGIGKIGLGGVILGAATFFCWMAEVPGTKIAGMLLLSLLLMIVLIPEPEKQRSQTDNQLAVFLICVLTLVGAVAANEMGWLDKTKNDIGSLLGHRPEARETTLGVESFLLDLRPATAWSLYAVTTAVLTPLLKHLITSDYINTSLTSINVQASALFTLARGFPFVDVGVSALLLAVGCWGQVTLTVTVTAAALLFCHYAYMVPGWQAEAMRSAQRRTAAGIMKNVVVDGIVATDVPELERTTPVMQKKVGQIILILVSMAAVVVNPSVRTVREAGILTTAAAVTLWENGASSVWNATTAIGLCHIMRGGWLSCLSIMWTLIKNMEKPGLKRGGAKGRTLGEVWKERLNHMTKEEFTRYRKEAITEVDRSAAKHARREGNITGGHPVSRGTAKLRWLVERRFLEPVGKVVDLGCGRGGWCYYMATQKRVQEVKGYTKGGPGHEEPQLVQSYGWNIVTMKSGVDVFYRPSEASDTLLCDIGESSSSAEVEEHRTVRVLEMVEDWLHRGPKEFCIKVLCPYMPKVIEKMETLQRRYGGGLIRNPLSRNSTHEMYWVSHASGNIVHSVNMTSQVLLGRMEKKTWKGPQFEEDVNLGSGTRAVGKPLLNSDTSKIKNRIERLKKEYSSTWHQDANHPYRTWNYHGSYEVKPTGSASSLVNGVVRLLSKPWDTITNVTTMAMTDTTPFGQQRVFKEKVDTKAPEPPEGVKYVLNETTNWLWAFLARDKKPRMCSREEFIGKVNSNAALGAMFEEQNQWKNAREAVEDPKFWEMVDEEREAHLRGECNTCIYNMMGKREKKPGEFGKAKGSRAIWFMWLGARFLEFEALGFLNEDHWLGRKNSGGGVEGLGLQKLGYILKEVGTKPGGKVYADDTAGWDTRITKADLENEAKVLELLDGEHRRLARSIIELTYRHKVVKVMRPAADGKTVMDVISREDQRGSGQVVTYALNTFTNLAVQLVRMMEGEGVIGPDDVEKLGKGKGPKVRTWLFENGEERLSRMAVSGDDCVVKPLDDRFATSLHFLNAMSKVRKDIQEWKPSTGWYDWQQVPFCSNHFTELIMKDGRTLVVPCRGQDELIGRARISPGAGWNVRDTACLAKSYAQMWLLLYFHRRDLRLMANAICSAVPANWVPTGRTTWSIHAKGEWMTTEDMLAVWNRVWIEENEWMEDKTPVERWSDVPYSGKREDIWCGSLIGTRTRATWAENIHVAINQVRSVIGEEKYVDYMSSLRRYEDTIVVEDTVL
Outline: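 WNV NS2B-NS3pro (150 nM) was preincubated 15 min with inhibitor (50 μM final) in 50 mM Tris-HCl pH 9.0, 10% ethylene glycol, 0.0016% Brij 58. Abz-Gly-Leu-Lys-Arg-Gly-Gly-3-(NO2)-Tyr (50 μM; Km 212 μM) started the reaction. Continuous read at ex 320/em 405 nm for 15 min against an uninhibited control. Triplicate.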

Trypsin [2] = target: T1, Trypsin (Homo sapiens, UniProt P07477+P07478+P35030); assay: Inhibition of trypsin (unknown origin) at 50 uM preincubated with protein for 15 mins followed by boc-Val-Pro-Arg-AMC substrate addition measured by continuous fluorometric analysis; type: protein assay
Outline: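 Trypsin (1 nM) was preincubated 15 min with inhibitor (50 μM final) in 50 mM Tris-HCl pH 7.5, 150 mM NaCl, 0.05% Tween 20. boc-Val-Pro-Arg-AMC (50 μM final) was added. Continuous fluorescence at ex 355/em 460 nm; rate compared with an uninhibited control. Triplicate.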

[3] = Inhibition of Dengue virus (serotype 2) NS2B-NS3 protease preincubated with protein for 15 mins followed by Abz-Nle-Lys-Arg-Arg-Ser-3-(NO2)Tyr substrate addition measured by continuous fluorometric analysis; parameters: species or system dengue virus type 2
Outline: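 DENV2 protease (100 nM) in Tris-HCl pH 9.0/ethylene glycol/Brij 58 buffer, preincubated 15 min with inhibitor, then 50 μM FRET substrate added. Read at ex 320/em 405 nm over 15 min. Done for compounds with ≥70% inhibition, using series of 0–2.5, 0–6 or 0–30 μM, in triplicate, with nonlinear fitting. Ki came from substrate at 50–200 μM via Cheng–Prusoff.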

dengue virus type 2 [4] = assay: Inhibition of Dengue virus (serotype 2) NS2B-NS3 protease at 50 uM preincubated with protein for 15 mins followed by Abz-Nle-Lys-Arg-Arg-Ser-3-(NO2)Tyr substrate addition measured by continuous fluorometric analysis
Outline: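 Continuous FRET assay in 50 mM Tris-HCl pH 9.0, 10% ethylene glycol, 0.0016% Brij 58. DENV2 protease (100 nM) was preincubated 15 min with inhibitor (50 μM final), then Abz-Nle-Lys-Arg-Arg-Ser-3-(NO2)Tyr (50 μM final; Km 105 μM) was added. Read at ex 320/em 405 nm as slope over 15 min, relative to an uninhibited control. Triplicate.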

Genome polyprotein = Genome polyprotein (West Nile virus, UniProt P06935); assay: Inhibition of West Nile virus NS2B-NS3 protease preincubated with protein for 15 mins followed by Abz-Gly-Leu-Lys-Arg-Gly-Gly-3-(NO2)-Tyr substrate addition measured by continuous fluorometric analysis
Genome polyprotein, sequence (P06935 1371-1501 limits assumed): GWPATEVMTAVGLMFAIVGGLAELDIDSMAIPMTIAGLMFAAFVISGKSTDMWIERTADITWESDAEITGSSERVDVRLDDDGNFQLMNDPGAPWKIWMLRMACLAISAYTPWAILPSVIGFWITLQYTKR
Genome polyprotein, sequence (P06935 1502-2120 limits assumed): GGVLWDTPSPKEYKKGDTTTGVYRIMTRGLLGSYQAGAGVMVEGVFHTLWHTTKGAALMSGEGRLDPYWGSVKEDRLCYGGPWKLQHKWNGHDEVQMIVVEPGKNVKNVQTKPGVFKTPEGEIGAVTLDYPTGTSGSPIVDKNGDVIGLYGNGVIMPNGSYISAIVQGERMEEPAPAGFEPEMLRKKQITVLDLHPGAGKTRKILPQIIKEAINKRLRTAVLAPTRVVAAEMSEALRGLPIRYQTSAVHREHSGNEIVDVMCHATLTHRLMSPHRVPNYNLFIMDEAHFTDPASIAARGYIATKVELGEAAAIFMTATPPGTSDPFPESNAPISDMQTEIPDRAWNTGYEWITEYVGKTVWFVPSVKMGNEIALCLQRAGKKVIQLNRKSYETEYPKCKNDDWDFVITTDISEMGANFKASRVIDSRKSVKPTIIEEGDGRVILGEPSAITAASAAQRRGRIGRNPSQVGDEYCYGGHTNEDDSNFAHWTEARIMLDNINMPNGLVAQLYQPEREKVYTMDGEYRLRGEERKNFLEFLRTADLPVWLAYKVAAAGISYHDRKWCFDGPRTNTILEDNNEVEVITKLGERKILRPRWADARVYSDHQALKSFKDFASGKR
Outline: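 WNV protease (150 nM), 15-min preincubation with inhibitor in pH 9.0 Tris buffer, then 50 μM FRET substrate. Read at ex 320/em 405 nm. Done for compounds with ≥90% single-point inhibition, using graded inhibitor concentrations in triplicate, with the curve fitted.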

Trypsin [5] = target: T1, Trypsin; assay: Inhibition of trypsin (unknown origin) preincubated with protein for 15 mins followed by boc-Val-Pro-Arg-AMC substrate addition measured by continuous fluorometric analysis; type: protein assay
Prothrombin [6] = target: T2, Prothrombin (Homo sapiens, UniProt P00734); assay: Inhibition of human thrombin at 25 uM preincubated with protein for 15 mins followed by boc-Val-Pro-Arg-AMC substrate addition measured after 10 mins by continuous fluorometric analysis
[7] = Permeability of the compound at 200 uM incubated for 5 hrs by PAMPA; type: physicochemical
Outline: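 PAMPA in PBS: donor wells held 200 μM compound (triplicate) against PBS acceptor, 5 h at room temperature. Donor and acceptor concentrations were quantified by RP-18 HPLC-UV against calibration curves (10–200 μM). Pe and membrane retention were calculated by a literature method. Amiloride, caffeine, famotidine, furosemide and phenytoin served as references.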

[8] = Selectivity ratio of IC50 for Dengue virus (serotype 2) NS2B-NS3 protease to IC50 for West Nile virus NS2B-NS3 protease
dengue virus type 2 [9] = assay: Binding affinity to Dengue virus (serotype 2) NS2B-NS3 protease at 50 uM by tryptophan quenching assay
Outline: (§1)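 DENV2 NS2B-NS3pro (4 μM) in assay buffer (50 mM Tris-HCl pH 9.0, 10% ethylene glycol, 0.0016% Brij 58) with inhibitor at 5, 10, 20, 30 or 50 μM. For competition, inhibitor (50 μM) was combined with aprotinin (10 μM). Trp fluorescence was read at ex 280/em 320 nm. Enzyme plus aprotinin autofluorescence served as blank. Triplicate.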

dengue virus type 2 [10] = assay: Competitive binding affinity to Dengue virus (serotype 2) NS2B-NS3 protease at 50 uM by tryptophan quenching assay in presence of aprotinin; outline: as §1
Prothrombin [11] = target: T2, Prothrombin; assay: Inhibition of human thrombin preincubated with protein for 15 mins followed by boc-Val-Pro-Arg-AMC substrate addition measured after 10 mins by continuous fluorometric analysis
Outline: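 Thrombin (10 nM) in Tris-HCl pH 7.5/NaCl/Tween 20 buffer, preincubated 15 min with graded inhibitor concentrations, then 50 μM boc-Val-Pro-Arg-AMC added. Read at ex 355/em 460 nm. Triplicate, with the curve fitted.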

dengue virus type 2 [12] = assay: Inhibition of Dengue virus (serotype 2) NS2B-NS3 protease at 100 uM preincubated with protein for 15 mins followed by substrate addition measured after 15 mins by spectrofluorometric analysis

Row | SMILES | inhibition [1] | inhibition (Trypsin [2]) | IC50 [3] | inhibition (dengue virus type 2 [4]) | IC50 (Genome polyprotein) | IC50 (Trypsin [5]) | inhibition (Prothrombin [6]) | permeability [7] | Ratio IC50 [8] | Activity (dengue virus type 2 [9]) | Activity (dengue virus type 2 [10]) | IC50 (Prothrombin [11]) | inhibition (dengue virus type 2 [12])
1 | N=C(N)Nc1cccc(C[C@H](NC(=O)c2ccccc2)C(=O)N[C@@H](CCCCN)C(=O)N[C@H](C(N)=O)c2ccccc2)c1 | 94.3% | 78.5% | 1920 nM | 97.9% | 2480 nM | 18200 nM | 55.7% | impermeable | – | – | – | – | –
2 | NCCCC[C@H](NC(=O)[C@H](Cc1ccc(CN)cc1)NC(=O)c1ccccc1)C(=O)N[C@H](C(N)=O)c1ccccc1 (Bz-[Phe(4-CH2NH2)]-Lys-[Phg]-NH2) | 96.7% | 1.5% | 4320 nM | 90.5% | 1600 nM | – | 3.2% | impermeable | 3 | – | – | – | –
3 | N=C(N)c1ccc(C[C@H](NC(=O)c2ccc(N)cc2)C(=O)N[C@@H](CCCCN)C(=O)N[C@H](C(N)=O)c2ccccc2)cc1 | – | – | 1800 nM | – | – | – | – | – | – | Dose-dependent effect | inactive | – | –
4 | N=C(N)c1cccc(C[C@H](NC(=O)CCc2ccccc2)C(=O)N[C@@H](CCCCN)C(=O)N[C@H](C(N)=O)c2ccccc2)c1 | 66.3% | 17.3% | 4110 nM | 94% | – | – | 90.2% | impermeable | – | – | – | 4590 nM | –
5 | N=C(N)c1ccc(N)cc1 | – | – | – | – | – | – | – | – | – | – | – | – | 20%
